Source: PubChem BioAssay (several laboratories)
SUMO Mot1 rescue = yeast Mot1-301 growth rescue at high temperature, primary screen, SUMOylation pathway inhibitor project, S. cerevisiae, ATP luminescence, 38.5C | AID 2716, 2010 | growth rescue, % at 18.8 µM | actives 1% (n = 320,000) | S. cerevisiae Mot1-301 growth rescue; percent above DMSO median, 100 means doubled;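 active = every valid replicate shows activation above 250% relative to neutral control wells; inactive = the rest, any valid replicate at or below 250%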;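 also: OY570 slx delta 5 strain wells were the positive control but not used for scaling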
Beta cell apopt = inhibitors of cytokine-induced beta cell apoptosis, primary screen, luminescence; INS-1E cytokine-induced death, ATP luminescence, 48 h; percent of positive-control rescue, neutral wells zero; protection from apoptosis, % (test concentration not listed); AID 435005, 2010; actives 0.8% (n = 300,000);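 active = Every replicate reaches about 75%, or at least half do and their mean reaches it too, limit read from the data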;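 also: 0% = cytokine-treated negative control wells and 100% = positive control rescue; higher means more ATP so stronger rescue from cytokine killing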
T cruzi inh = inhibitors of intracellular T. cruzi growth, primary screen, luminescence, NIH3T3 host cells; inhibition, % (no concentration beside the values); actives 1.4% (n = 300,000); AID 1885, 2009; T. cruzi beta-gal in NIH3T3, 90 h;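 active = mean inhibition across valid replicates above about 55%, limit read from the data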;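 also: signal also drops with host cell toxicity which is not excluded here; 0% = plate median of DMSO wells and 100% = zero luminescence signal; higher percent means less beta-gal luminescence so fewer parasites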
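System: Mouse NIH/3T3 fibroblasts infected with β-gal-expressing T. cruzi Tulahuen C4 | Quantity: NIH/3T3 cells, 5,000 per well | Reagent: 5000 reporter trypomastigotes per well | Dosing: Compound pinned at 50 nL/well, DMSO | Schedule: 3 h host attachment, then at least 90 h co-culture | Detection: GalScreen luminescence, 60 min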
CSC inhib = cancer stem cell viability inhibitors, primary screen, luminescence; cancer stem cell-like cells viability; inhibition, % at 7.5 µM; actives 1.1% (n = 300,000); in the data active = inhibition above about 75%; tested in HMLE shEcad cells
Efflux pump inh = inhibitors of Candida efflux pumps in yeast, primary screen, S. cerevisiae, Nile Red, multiplex | actives 0.44% (n = 330,000) | AID 485275, 2010 | S. cerevisiae Candida pump triplex | inhibition, % at 10 µM;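 active = plate passing quality check with inhibition over a set limit, or well fluorescence over plate mean plus 4 SD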;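 also: Nile Red retained in pooled yeast measured as flow cytometry median fluorescence; 0% = buffer negative control and 100% = Enniatin B positive control; higher means more Nile Red kept so more efflux inhibition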
WT yeast gro inh = growth inhibition of WT strain, primary screen, mitochondrial fusion inhibitor project, WT and mutant strains, chemical genetic; mitochondrial fusion phenotypic screen; inhibition, % at 10 µM; actives 2.1% (n = 190,000); AID 1362, 2008; in the data active = inhibition above about 58%; tested in S. cerevisiae
Numbers without * were called inactive; . = not tested or not shown. Rows were chosen to be rich in hits. Some 4.8% of all compounds tested hit in one or more screens of this group.

SMILES	SUMO Mot1 rescue	Beta cell apopt	T cruzi inh	CSC inhib	Efflux pump inh	WT yeast gro inh
COc1ccc(C(CC(=O)Nc2cc(OC)cc(OC)c2)n2cccc2)cc1 (stereo unspecified)	13.1	-1.2	56.0*	7.0	-0.3	9.2
O=C(CC1c2ccccc2Oc2ccccc21)Nc1ccccc1C(F)(F)F	397.7	-1.6	32.8	8.0	0.0	8.8
CN1CCN(c2ccc(-c3ccnn3C(=O)Nc3cccc(C(F)(F)F)c3)cc2)CC1	-8.6	8.4	34.6	18.7	-0.1	67.6*
CC(=O)NCCC(=O)Nc1cc(S(=O)(=O)N2CCOCC2)ccc1Oc1ccccc1	-3.7	1.4	3.4	-9.1	-0.1	.
CC1CCCN(S(=O)(=O)c2cccc([N+](=O)[O-])c2)C1 (stereo unspecified)	-0.6	-0.8	-5.2	-21.8	0.1	.
CCN(CC)CCNC(=O)c1[nH]c2ccc(OCc3ccccc3)cc2c1C	224.3	23.7	26.3	82.7*	0.1	14.7
COc1cc(OC)cc(C(=O)NNC(=S)NCc2ccco2)c1	6.0	-4.2	-2.3	-6.4	0.1	-13.4
C[n+]1c(/C=C/c2ccc(O)cc2)ccc2ccccc21	-16.4	10.6	34.3	4.8	0.3	.
CN1CCCN(CC(O)COCc2cccs2)CC1 (stereo unspecified)	.	-1.9	-13.4	3.3	-0.1	1.4
Cc1cc(NC(=O)CN2C(=O)NC3(CCCCCC3)C2=O)no1	63.4	-0.5	-10.3	-0.5	-0.1	.
CCOc1ccc(CN2CCC(C(=O)N3CCN(c4ccccc4F)CC3)CC2)cc1OC	-0.6	-2.6	69.2*	12.1	-0.1	-6.8
CCOc1ccc(C(=O)C(CCC(CN(C)C)C(=O)c2ccc(OCC)cc2)CN(C)C)cc1 (stereo unspecified)	.	.	31.5	.	.	63.6*
Cc1nn(CC(=O)NCc2cc3ccccc3[nH]2)c(C)c1[N+](=O)[O-]	10.9	-11.2	-5.6	-7.4	0.2	-4.4
COc1cccc(/C=N/Nc2ccc([N+](=O)[O-])cn2)c1O	8.7	119.3*	25.1	122.8*	-0.2	.
Nn1cnc2c(c1=O)C1(CCCCC1)Cc1ccccc1-2	2.3	.	2.7	-0.8	0.3	2.2
CCOC(=O)Cn1c(=NC(=O)C2COc3ccccc3O2)sc2cc(S(N)(=O)=O)ccc21 (stereo unspecified)	-16.1	27.4	12.5	-14.4	0.0	-9.0
O=C(NC1CCCC1)c1ccc([N+](=O)[O-])s1	-6.5	60.6	72.4*	-13.2	0.1	0.8
CCOCC(=O)Nc1c(C(=O)Nc2ccccc2OC)oc2ccccc12	408.2	14.6	-8.7	-8.3	-0.2	-1.5
CN(CC(=O)NCCc1ccc(S(N)(=O)=O)cc1)S(=O)(=O)/C=C/c1ccccc1	3.2	-4.5	3.0	-8.5	-0.1	.
O=C1C(SCCO)=C(SCCO)C(=O)c2ccccc21	2.2	99.2*	.	101.8*	0.0	.
COc1cc(/C=C2\SC(=S)NC2=O)ccc1OS(=O)(=O)c1ccccc1	-4.6	112.8*	-23.3	97.1*	0.0	79.2*
CC1CC(C)CN(S(=O)(=O)c2ccccc2[N+](=O)[O-])C1 (stereo unspecified)	-8.9	0.0	-1.4	-3.7	-0.2	-5.6
Fc1ccc(N=C2NN=C(c3cc(F)ccc3F)CS2)cc1	-19.6	62.8	.	29.5	-0.1	80.1*
ClC1=C(Cl)C(Cl)=C(Cl)C1=C/C=C/c1ccccc1	-19.9	116.3*	62.9*	103.4*	-0.1	.
CCCn1c(=O)n(N)c2ccccc21	-1.7	-6.0	-12.5	3.3	0.0	-0.8
C=CCc1cccc(CNc2nc3ccccc3n2CCC)c1O	-2.7	5.8	-0.8	102.2*	-0.2	58.6*
